According to ChEMBL document CHEMBL4049461, “Double-Winged 3-Hydroxypyrimidine-2,4-diones: Potent and Selective Inhibition against HIV-1 RNase H with Significant Antiviral Activity” (J Med Chem, 2017):

Tests used:
[1] = Inhibition of recombinant full length HIV1 reverse transcriptase RNase H domain using RNA/DNA duplex substrate HTS1 assessed as reduction in internal cleavage of RNA strand by fluoresence assay; parameters: species or system Human immunodeficiency virus 1
How it was run: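 Full-length HIV RT incubated with fluorescein/Dabcyl-labelled 18-mer RNA/DNA duplex HTS-1, which reports non-specific internal RNA cleavage, across a compound concentration series. Dose-response data fitted by nonlinear regression to logistic curves. IC50 given as mean ± SD from at least two independent experiments.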

[2] = Inhibition of recombinant full length HIV1 reverse transcriptase polymerase domain assessed as decrease in extension of 18 nucleotide DNA primer annealed to 100 nucleotide DNA template after 30 mins; parameters: species or system Human immunodeficiency virus 1
How it was run: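 20 nM RT, 40 nM 18-nt primer annealed to 100-nt DNA template, and 10 μM dNTPs in 50 mM Tris pH 7.8, 50 mM NaCl, 1% DMSO, with increasing compound concentrations. Reactions started with 6 mM MgCl2, run 30 min at 37 °C, and stopped with 100 mM EDTA.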

[3] = Inhibition of HIV integrase strand transfer activity expressed in Escherichia coli BL21 (DE3) using 5' biotin ATGTGGAAAATCTCTAGCA primer annealed with ACTGCTAGAGATTTTCCACAT 3' Cy5 template preincubated for 10 mins followed by primer/template addition measured after 30 mins by fluorescence assay; parameters: species or system Human immunodeficiency virus
How it was run: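 Integrase preincubated 10 min at 25 °C with compound (final 0.13–100 μM, duplicate) in 10 mM HEPES pH 7.5, 10% glycerol, 10 mM MnCl2, 1 mM DTT, 1 μM enzyme. Biotin/Cy5 oligo duplex added; 30 min at 37 °C; EDTA quench.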

[4] = system: Human immunodeficiency virus 1; test: Antiviral activity against HIV1 infected in CD4/CXCR4/CCR5 expressing human P4R5 cells assessed as inhibition of viral replication preincubated with cells for 24 hrs followed by viral infection measured after 48 hrs by beta-galactosidase reporter gene assay; type: functional; details: Human immunodeficiency virus 1, P4/R5
How it was run: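 P4R5 indicator cells (CD4, CXCR4, CCR5; HIV LTR-driven β-galactosidase reporter) seeded 4 × 10³/well in DMEM/10% FBS with puromycin (1 μg/mL). Cells lysed, MUG substrate added, fluorescence β-galactosidase readout.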

[5] = Cytotoxicity against human P4R5 cells by MTS assay; type: cell-based

SMILES | IC50 [1] [µM] | IC50 [2] [µM] | IC50 [3] [µM] | EC50 [4] [µM] | CC50 [5] [µM]
O=C(Nc1ccc(-c2ccccc2)cc1)c1c(NCc2ccccc2)[nH]c(=O)n(O)c1=O | 0.12 | > 10 | > 100 | 15 | 54
Cc1ccc(NC(=O)c2c(NCc3ccccc3)[nH]c(=O)n(O)c2=O)cc1 | 0.019 | 10 | 34 | 7.2 | 53
O=C(NCc1cccc(Cl)c1F)c1c(Nc2ccc(-c3ccccc3)cc2)[nH]c(=O)n(O)c1=O | 0.059 | > 10 | > 100 |  | 
O=C(Nc1ccc(F)cc1F)c1c(NCc2ccccc2)[nH]c(=O)n(O)c1=O | 0.079 | > 10 | 29 | > 20 | > 100
O=C(Nc1ccc(-c2ccccc2)cc1)c1c(Nc2ccc(-c3ccccc3)cc2)[nH]c(=O)n(O)c1=O | 1 | 1.8 | > 100 |  | 
O=C(Nc1ccccc1)c1c(NCc2ccccc2)[nH]c(=O)n(O)c1=O | 0.027 | > 10 | > 100 | 6.9 | 52
O=C(NCc1ccccc1)c1c(NCc2ccc(-c3ccccc3)cc2)[nH]c(=O)n(O)c1=O | 0.054 | > 10 | 1.6 | > 20 | 
COc1cc2ccccc2cc1/C=N/NC(=O)c1cc(O)c(O)c(O)c1 | 0.2 | 0.5 |  |  | 
O=C(NCc1cc(F)ccc1F)c1c(Nc2ccc(-c3ccccc3)cc2)[nH]c(=O)n(O)c1=O | 0.05 | 9.5 | > 100 | 3.7 | > 100
O=C(Nc1cccc2ccccc12)c1c(Nc2ccccc2)[nH]c(=O)n(O)c1=O | 0.018 | 7.7 | 3.2 | 11.4 | 76.8
O=C(NCc1ccc(F)cc1)c1c(Nc2ccc(-c3ccccc3)cc2)[nH]c(=O)n(O)c1=O | 0.047 | > 10 | > 100 |  | 
O=C(NCc1ccc(-c2ccccc2)cc1)c1c(NCc2ccc(-c3ccccc3)cc2)[nH]c(=O)n(O)c1=O | 0.11 | > 10 | > 100 | > 20 | > 100
O=C(Nc1ccc(-c2ccccc2)cc1)c1c(NCc2ccc(-c3ccccc3)cc2)[nH]c(=O)n(O)c1=O | 0.14 | > 10 | > 100 | > 20 | 
O=C(NCc1ccccc1)c1c(Nc2ccccc2)[nH]c(=O)n(O)c1=O | 0.056 | > 10 | 0.23 | 0.6 | > 100
O=C(Nc1ccc(C(F)(F)F)cc1)c1c(NCc2ccccc2)[nH]c(=O)n(O)c1=O | 0.041 | > 10 | > 100 | > 20 | > 100
O=C(NCc1ccc(-c2ccccc2)cc1)c1c(NCc2ccccc2)[nH]c(=O)n(O)c1=O | 0.038 | > 10 | > 100 | > 20 | > 100

SMILES | IC50 [1] [µM] | IC50 [2] [µM] | IC50 [3] [µM] | EC50 [4] [µM] | CC50 [5] [µM]
O=C(NCc1ccccc1)c1c(Nc2ccc(-c3ccccc3)cc2)[nH]c(=O)n(O)c1=O | 0.11 | > 10 | 23 |  | 
O=C(Nc1ccc(F)cc1)c1c(Nc2ccccc2)[nH]c(=O)n(O)c1=O | 0.004 | > 10 | 3.1 | 6.1 | 58.4
CCc1ccc(NC(=O)c2c(NCc3ccccc3)[nH]c(=O)n(O)c2=O)cc1 | 0.054 | 10 | > 100 | 8.5 | > 100
O=C(NCc1ccccc1F)c1c(Nc2ccc(-c3ccccc3)cc2)[nH]c(=O)n(O)c1=O | 0.04 | > 10 | > 100 |  | 
O=C(Nc1ccc(F)cc1)c1c(NCc2ccccc2)[nH]c(=O)n(O)c1=O | 0.019 | 10 | 71 | > 20 | > 100
O=C(NCc1cccc(F)c1)c1c(Nc2ccc(-c3ccccc3)cc2)[nH]c(=O)n(O)c1=O | 0.049 | > 10 | > 100 | 6.3 | > 100
O=C(Nc1ccc(-c2ccc(F)cc2)cc1)c1c(Nc2ccc(-c3ccccc3)cc2)[nH]c(=O)n(O)c1=O | 0.97 | 1.6 | > 100 |  | 
O=C(NCc1ccccc1)c1c(NCc2ccccc2)[nH]c(=O)n(O)c1=O | 0.032 | > 10 | 0.14 | 1.4 | > 100
O=C(NCc1ccc(F)cc1F)c1c(Nc2ccc(-c3ccccc3)cc2)[nH]c(=O)n(O)c1=O | 0.077 | 8.6 | > 100 | 1.5 | > 100
O=C(Nc1ccc(C(F)(F)F)cc1)c1c(Nc2ccccc2)[nH]c(=O)n(O)c1=O | 0.038 | 8.1 | 9.5 | 3.5 | > 100
O=C(Nc1ccccc1)c1c(Nc2ccccc2)[nH]c(=O)n(O)c1=O | 0.016 | > 10 | 1.5 | 6.6 | > 100
O=C(Nc1ccccc1)c1c(NCc2ccc(-c3ccccc3)cc2)[nH]c(=O)n(O)c1=O | 0.047 | > 10 | > 100 | > 20 | 
COc1ccc(-c2ccc(NC(=O)c3c(Nc4ccc(-c5ccccc5)cc4)[nH]c(=O)n(O)c3=O)cc2)cc1 | 1.2 | 1.4 | > 100 |  | 
Cc1ccc(NC(=O)c2c(Nc3ccccc3)[nH]c(=O)n(O)c2=O)cc1 | 0.03 | > 10 | 2.6 | 4.5 | > 100
O=C(Nc1cccc2ccccc12)c1c(NCc2ccccc2)[nH]c(=O)n(O)c1=O | 0.057 | > 10 | 21 | > 20 | > 100
